Data from ChEMBL document CHEMBL1641558, “A novel series of potent and selective EP(4) receptor ligands: facile modulation of agonism and antagonism” (Bioorg Med Chem Lett, 2011).
Activity calls are given as the source filed them. No cut-off for these calls is given here.

Experiments:
[1] = Drug excretion in rat bile assessed as total radioactivity after 24 hrs; format: ADME; settings: in vivo
Hepatocyte [2] = assay: Oxidative metabolism in rat hepatocytes assessed as protein covalent binding per mg of protein after 2 hrs; format: ADME, cell-based
Hepatocyte [3] = assay: Oxidative metabolism in human hepatocytes assessed as protein covalent binding per mg of protein after 2 hrs; format: ADME, cell-based
Rattus norvegicus [4] = organism: Rattus norvegicus; assay: covalent protein labeling in rat assessed per mg of protein; format: ADME, organism-based; settings: in vivo
[5] = target: T1, Prostaglandin E2 receptor EP4 subtype (Homo sapiens, UniProt P35408); assay: Displacement of [3H]PGE2 from human prostanoid EP4 receptor expressed in HEK293-EBNA cells after 60 mins by scintillation counting; format: cell-based
T1 sequence (P35408 whole entry): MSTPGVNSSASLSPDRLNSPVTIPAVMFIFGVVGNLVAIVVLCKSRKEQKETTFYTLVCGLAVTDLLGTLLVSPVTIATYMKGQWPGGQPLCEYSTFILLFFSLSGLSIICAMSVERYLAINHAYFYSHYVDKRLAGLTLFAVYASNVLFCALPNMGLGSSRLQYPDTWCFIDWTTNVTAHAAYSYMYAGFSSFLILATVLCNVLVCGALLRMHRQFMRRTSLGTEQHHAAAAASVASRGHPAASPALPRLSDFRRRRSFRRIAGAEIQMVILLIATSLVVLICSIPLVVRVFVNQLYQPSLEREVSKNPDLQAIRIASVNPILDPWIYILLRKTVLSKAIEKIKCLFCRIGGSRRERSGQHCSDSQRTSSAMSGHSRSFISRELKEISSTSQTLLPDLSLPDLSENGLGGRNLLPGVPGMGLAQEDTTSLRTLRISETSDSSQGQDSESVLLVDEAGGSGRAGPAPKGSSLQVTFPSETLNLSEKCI

[6] = target: T1, Prostaglandin E2 receptor EP4 subtype; assay: Antagonist activity at human prostanoid EP4 receptor expressed in HEK293 cells assessed as inhibition of PGE2-induced cAMP accumulation by scintillation proximity assay; format: functional, cell-based
Summary of the method: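 HEK293 cells expressing EP4 receptors. Antagonism is read as inhibition of PGE2-evoked rise in intracellular cAMP, reported as IC50. Agonism is read as cAMP elevation in the same cells without PGE2, reported as EC50.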

Homo sapiens [7] = organism: Homo sapiens; assay: Selectivity ratio of Ki for human prostanoid EP2 receptor to Ki for human prostanoid EP4
Homo sapiens [8] = organism: Homo sapiens; assay: Selectivity ratio of Ki for human prostanoid DP receptor to Ki for human prostanoid EP4
Homo sapiens [9] = organism: Homo sapiens; assay: Selectivity ratio of Ki for human prostanoid EP1 receptor to Ki for human prostanoid EP4
Homo sapiens [10] = organism: Homo sapiens; assay: Selectivity ratio of Ki for human prostanoid EP3 receptor to Ki for human prostanoid EP4
Homo sapiens [11] = organism: Homo sapiens; assay: Selectivity ratio of Ki for human prostanoid FP receptor to Ki for human prostanoid EP4
Homo sapiens [12] = organism: Homo sapiens; assay: Selectivity ratio of Ki for human prostanoid IP receptor to Ki for human prostanoid EP4
Homo sapiens [13] = organism: Homo sapiens; assay: Selectivity ratio of Ki for human prostanoid TP receptor to Ki for human prostanoid EP4
[14] = target: T1, Prostaglandin E2 receptor EP4 subtype; assay: Agonist activity at human prostanoid EP4 receptor expressed in HEK293 cells assessed as cAMP accumulation by scintillation proximity assay
[15] = Metabolic stability in rat hepatocytes assessed as parent compound remaining after 2 hrs; format: ADME, cell-based, Hepatocyte; settings: read-out: Stability
Summary of the method: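 Incubation with rat hepatocytes for 2 h. The mixture is analysed by LC/MS for percent parent remaining and metabolite identity.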

[16] = Half life in rat at 20 mg/kg, po and 5 mg/kg, iv; format: ADME, organism-based; settings: in vivo
Summary of the method: (§1)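 Rat pharmacokinetics with potassium salts, given 20 mg/kg orally in 0.5% methocel and 5 mg/kg intravenously in 60% PEG 200. Half-life, oral bioavailability and clearance derived from these dosings.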

[17] = Bioavailability in rat at 20 mg/kg, po and 5 mg/kg, iv; format: ADME, organism-based; settings: in vivo; summary of the method: as §1
[18] = Clearance in rat at 20 mg/kg, po and 5 mg/kg, iv; format: ADME, organism-based; settings: in vivo; summary of the method: as §1
Rattus norvegicus [19] = assay: Antiinflammatory activity in rat assessed as inhibition of complete Freund's adjuvant-induced paw swelling administered daily once 9 days after adjuvant challenge measured on day 18; format: functional, organism-based
Summary of the method: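 Adjuvant arthritis in rats: complete Freund's adjuvant injected into the left hind paw on day 0. Dosing once daily for 9 days, starting on day 9. Secondary paw volume measured on day 18. Percent inhibition is calculated from the difference between each treated group (n = 7/group) and vehicle control; SEM reported.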

Rattus norvegicus [20] = assay: Analgesic activity against carrageenan-induced mechanical hyperalgesia in rat assessed as paw withdrawal latency at 10 mg/kg; format: functional
Summary of the method: (§2)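 Rats given carrageenan injection into the paw at t = 0 h, test article dosed at t = 2 h. At t = 3 h mechanical pressure is applied to the paw and paw withdrawal latency is recorded. Statistics by one-way ANOVA with Dunnett's test versus vehicle control.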

Rattus norvegicus [21] = organism: Rattus norvegicus; assay: Analgesic activity against carrageenan-induced mechanical hyperalgesia in rat assessed as paw withdrawal latency; format: functional, organism-based; summary of the method: as §2
Rattus norvegicus [22] = assay: Antiinflammatory activity in rat assessed as inhibition of complete Freund's adjuvant-induced paw swelling at 0.6 mg/kg administered daily once 9 days after adjuvant challenge measured on day 18

Ki [5] [nM]	IC50 [6] [nM]	Ratio Ki (Homo sapiens [7])	Ratio Ki (Homo sapiens [8])	Ratio Ki (Homo sapiens [9])	Ratio Ki (Homo sapiens [10])	Ratio Ki (Homo sapiens [11])	Ratio Ki (Homo sapiens [12])	Ratio Ki (Homo sapiens [13])	EC50 [14] [nM]	half-life [16] [h]	bioavailability [17] [%]	clearance [18] [mL/min/kg]	Structure (SMILES)	other results
–	–	–	–	–	–	–	–	–	–	–	–	–	[3H]c1cc2c(c(C(=O)N[C@@H](C)c3ccc(C(=O)O)cc3)c1)N(Cc1ccc(C(F)(F)F)cc1)CC2	Activity [1]: 86%; Activity (Hepatocyte [2]): 56 pmolequiv/mg; Activity (Hepatocyte [3]): 28 pmolequiv/mg; Activity (Rattus norvegicus [4]): 5 pmol
0.4	> 10000	> 1000	> 1000	> 1000	> 1000	> 1000	> 1000	> 1000	0.2	–	–	–	C[C@H](NC(=O)c1cccc2c1N(Cc1cccc(C(F)(F)F)c1)CC2)c1ccc(C(=O)O)cc1	–
0.37	2.1	> 1000	> 1000	> 1000	> 1000	> 1000	> 1000	> 1000	–	4.1	48	11	C[C@H](NC(=O)c1cccc2c1N(Cc1ccc(C(F)(F)F)cc1)CC2)c1ccc(C(=O)O)cc1	remaining at 2 h [15]: 36%; inhibition (Rattus norvegicus [19]): Dose-dependent effect; Activity (Rattus norvegicus [20]): 64%; Activity (Rattus norvegicus [21]): Dose-dependent effect; inhibition (Rattus norvegicus [22]): Active
0.44	> 10000	595	> 1000	> 1000	> 1000	> 1000	> 1000	> 1000	0.82	4.4	65	26	C[C@H](NC(=O)c1cccc2c1N(Cc1cccc(Cl)c1)CC2)c1ccc(C(=O)O)cc1	–
